Series [1] addresses Human immunodeficiency virus type 1 reverse transcriptase (Human immunodeficiency virus 1, UniProt Q72547, V179D). Briefly: Inhibition of HIV1 reverse transcriptase V179D mutant.
The target in series [2] is Human immunodeficiency virus type 1 reverse transcriptase (Human immunodeficiency virus 1, UniProt Q72547, K103N). As to the kind of experiment: Inhibition of HIV1 reverse transcriptase K103N mutant.
A short description of series [3]: Selectivity index, ratio of CC50 for MT4 cells to EC50 for HIV1 NL43 infected MT4 cells. Type of series: functional.
Series [4] addresses Human immunodeficiency virus type 1 reverse transcriptase (Human immunodeficiency virus 1, UniProt Q72547). As to the kind of experiment: Inhibition of wild type HIV1 3B reverse transcriptase.
For series [5], the system named is Human immunodeficiency virus 1. As to the kind of experiment: Antiviral activity against HIV1 NL43 in MT4 cells assessed as inhibition of viral induced cytopathic effect after 5 days by MTT method. Conditions: Human immunodeficiency virus 1, NL43, MT4, 120 h. For orientation: Protection from cytopathic effect is a common read-out in antiviral testing.
Series [6] has as its target Human immunodeficiency virus type 1 reverse transcriptase (Human immunodeficiency virus 1, UniProt Q72547, V106A). Briefly: Inhibition of HIV1 reverse transcriptase V106A mutant.
Series [7] can be described thus: Resistance index, Ratio of EC50 for drug-resistant HIV1 with RT Y188L mutation in MT4 cells to EC50 for HIV1 NL43 in MT4 cells.
In series [8] the target is Human immunodeficiency virus type 1 reverse transcriptase (Human immunodeficiency virus 1, UniProt Q72547, Y188L). As to the kind of experiment: Inhibition of HIV1 reverse transcriptase Y188L mutant.
Series [9] deals with Human immunodeficiency virus type 1 reverse transcriptase (Human immunodeficiency virus 1, UniProt Q72547, L100I). As to the kind of experiment: Inhibition of HIV1 reverse transcriptase L100I mutant.
Series [10] in a line: Inhibition of HIV1 reverse transcriptase Y1811 mutant. Details: species or system Human immunodeficiency virus 1. In a few lines: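 Recombinant HIV-1 RT Y181I mutant, purified to >95%, 10 min preincubation with inhibitor. Radioactive nucleotide incorporation into poly(rA)/oligo(dT) 10:1 was followed at varied nucleotide substrate levels, sampling every 2 min for initial velocities. Inhibitor spanned 0.2–5 Ki. Ki came from Lineweaver-Burk and Dixon plots. Means ± SD of at least three experiments.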

Series [11] is described as follows: Cytotoxicity against MT4 cells after 4 days by MTT method. The class given is cell-based. Conditions: human. In a few lines: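 Mock-infected (noninfected) MT-4 cells, run in parallel with the antiviral test. Viable cells read by the MTT tetrazolium colorimetric method. […] Means ± SD from at least two experiments. The top concentration was limited where compounds precipitated in the culture medium.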
Background: Tetrazolium dyes change colour on reduction, which living cells bring about.

Series [12] in a line: Resistance index, Ratio of EC50 for drug-resistant HIV1 with RT K103N mutation in MT4 cells to EC50 for HIV1 NL43 in MT4 cells.
Series [13] is described as follows: Resistance index, Ratio of EC50 for drug-resistant HIV1 with RT IRLL98 mutation in MT4 cells to EC50 for HIV1 NL43 in MT4 cells.
Series [14] relates to Human immunodeficiency virus 1. Briefly: Antiviral activity against HIV1 with reverse transcriptase K103N mutation in MT4 cells assessed as inhibition of viral induced cytopathic effect by MTT method. Type of series: functional, organism-based. As to conditions: Human immunodeficiency virus 1, MT4. In a few lines:
(§1)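 MT-4 cells infected with the HIV-1 NNRTI-resistant mutant strain. Viable cells scored at day 5 post-infection by the MTT tetrazolium colorimetric method. […] Values are means ± SD from at least two experiments.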

Series [15] concerns Human immunodeficiency virus 1. As to the kind of experiment: Antiviral activity against HIV1 with reverse transcriptase IRLL98 mutation in MT4 cells assessed as inhibition of viral induced cytopathic effect by MTT method. Type of series: functional, organism-based. Conditions: Human immunodeficiency virus 1, MT4.
Series [16] deals with Human immunodeficiency virus 1. Briefly: Antiviral activity against HIV1 with reverse transcriptase Y188L mutation in MT4 cells assessed as inhibition of viral induced cytopathic effect by MTT method. Type of series: functional, organism-based. Conditions: Human immunodeficiency virus 1, MT4. In a few lines:
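MT-4 cells infected with the HIV-1 NNRTI-resistant mutant strain. Viable cells scored at day 5 post-infection by the MTT tetrazolium colorimetric method. Values are means ± SD from at least two experiments.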

The nature of series [17]: Resistance index, Ratio of EC50 for drug-resistant HIV1 with RT Y181C mutation in MT4 cells to EC50 for HIV1 NL43 in MT4 cells.
Series [18] deals with Human immunodeficiency virus 1. Briefly: Antiviral activity against HIV1 with reverse transcriptase Y181C mutation in MT4 cells assessed as inhibition of viral induced cytopathic effect by MTT method. The class given is functional, organism-based. As to conditions: Human immunodeficiency virus 1, MT4. Summed up:
as §1

Series [19] concerns Human immunodeficiency virus 1. Briefly: Resistance index, ratio of Ki for HIV1 reverse transcriptase Y181I mutant to Ki for wild type HIV1 3B reverse transcriptase. Summed up: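 Initial velocities came from radioactive nucleotide incorporation into poly(rA)/oligo(dT) 10:1, sampled every 2 min. Inhibitor spanned 0.2–5 Ki, with Lineweaver-Burk and Dixon plots. Fold-resistance is Ki mutant / Ki wild type.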

One may read the Ki as the dissociation constant of the complex between target and ligand, obtained from inhibition or displacement. The low end stands for tighter binding, the high end for weaker binding. For orientation: EC50 means the concentration at which the effect is half-maximal. By CC50 is commonly meant the concentration at which the toxic effect on the cells reaches its halfway point. A high value points to lower toxicity to the cells.

`CCC(c1nc(N(C)C)[nH]c(=O)c1C)c1c(F)cccc1F` (stereo unspecified): the Ki was over 40000 nM in series [1]; over 20000 nM in series [2]; 1000 nM in [4]; over 40000 nM in [6]; over 20000 nM in series [8]; over 20000 nM in [9]. This compound gave a Ki in series [10] of over 20000 nM. In addition, the “Ratio CC50/EC50” value in series [3] is over 11571. In addition, the EC50 in series [5] turned out to be 7 nM; in [14], 1830 nM; in series [15], 1180 nM; in series [16], 480 nM; in series [18], 290 nM. Besides, the “Ratio EC50” value in series [7] stood at 69; in series [12] it was 261; in series [13], 169; in series [17] it was 41. Further, in [11], the CC50 at 96 h was over 81000 nM.

With `CCN(C)c1nc(Cc2c(F)cccc2F)c(C)c(=O)[nH]1`, the “Ratio CC50/EC50” value in series [3] is on record as over 4722. Also, the EC50 in [5] is 18 nM; in series [14], 4600 nM; in series [15], 420 nM; in series [16], 8000 nM; in series [18] it was 710 nM. In addition, the “Ratio EC50” value is 444 in series [7], 256 in series [12], 23 in series [13] and 39 in series [17]. The same compound showed a CC50 at 96 h in series [11] of over 85000 nM.

On to `CCCNc1nc(C(C)c2c(F)cccc2F)c(C)c(=O)[nH]1` (stereo unspecified), for which the Ki was 470 nM in series [2]; 40 nM in series [4]; 40 nM in series [6]; 3110 nM in [8]; 310 nM in series [9]; 5020 nM in series [10]. Moreover, the “Ratio CC50/EC50” value in series [3] is 11667. In addition, the EC50 in series [5] was 3 nM; in [14] it was 370 nM; in series [15] it was 90 nM; in series [16], over 10000 nM; in [18] it was 60 nM. In addition, the CC50 at 96 h in series [11] is 35000 nM. Also, the “Ratio EC50” value in [12] was determined as 125; in [13] it was 30; in series [17] it was 20. Also, the Ratio Ki in series [19] was 125.

In the case of `Cc1c(C(C)c2c(F)cccc2F)nc(N2CCC(C)CC2)[nH]c1=O` (stereo unspecified), the “Ratio CC50/EC50” value in [3] is given as 27000. Besides, the EC50 worked out at 2 nM in series [5]; 322 nM in series [14]; 300 nM in series [15]; 220 nM in series [16]; 10 nM in series [18]. For the same compound, the Ratio EC50 in series [7] came out at 110; in [12], 161; in [13], 150; in series [17] it was 5. Moreover, the CC50 at 96 h in series [11] stood at 54000 nM.

With `Cc1c(Cc2c(F)cccc2F)nc(N(C)C(C)C)[nH]c1=O`, in series [3], the “Ratio CC50/EC50” value was determined as 39500. The EC50 in series [5] was determined as 2 nM; in series [14] it was 1200 nM; in series [15] it was 80 nM; in series [16], 2300 nM; in [18], 30 nM. For the same compound, the “Ratio EC50” value in series [7] is reported as 1150; in series [12], 600; in [13], 40; in series [17], 15. In addition, the CC50 at 96 h in [11] stood at 79000 nM.

Consider `CCCN(C)c1nc(Cc2c(F)cccc2F)c(C)c(=O)[nH]1`, for which the Ki in [1] is 200 nM; in series [2], over 20000 nM; in [4] it was 100 nM; in series [6], 8 nM; in series [8], over 20000 nM; in series [9] it was 18000 nM. The compound further displayed a Ki in series [10] of over 20000 nM. Besides, the “Ratio CC50/EC50” value in series [3] was over 40500. Also, the EC50 worked out at 2 nM in series [5]; 750 nM in [14]; 55 nM in series [15]; 1600 nM in series [16]; 39 nM in series [18]. For the same compound, the “Ratio EC50” value in series [7] was 800; in series [12], 375; in series [13] it was 27; in series [17], 19. Also, in [11], the cytotoxic concentration (CC50) at 96 h was over 81000 nM.

`Cc1c(Cc2c(F)cccc2F)nc(N(C)C2CCCCC2)[nH]c1=O`: in [3], the “Ratio CC50/EC50” value is listed as over 8000. Moreover, the EC50 in series [5] is 9 nM; in series [14], 4400 nM; in [15], 2000 nM; in [16], 6200 nM; in series [18] it was 140 nM. Moreover, the “Ratio EC50” value in [7] stood at 689; in series [12], 489; in series [13], 222; in series [17], 16. For the same compound, in [11], the CC50 at 96 h is over 72000 nM.

`O=c1cc(Cc2c(F)cccc2F)nc(N2CCCCC2)[nH]1`: the Ki in [1] was 5000 nM; in [2], over 20000 nM; in [4], 2500 nM; in series [6], 200 nM; in series [8], over 20000 nM; in series [9], 10000 nM. In series [10], this compound displayed a Ki of over 20000 nM. In addition, the “Ratio CC50/EC50” value in series [3] was over 6308. For the same compound, the EC50 in series [5] was 13 nM; in series [14], over 10000 nM; in [15], 2200 nM; in series [16], 8000 nM; in series [18], 710 nM. Further, the “Ratio EC50” value in [7] was 615; in series [13], 169; in series [17], 55. In addition, the CC50 at 96 h in [11] was over 82000 nM.

On to `Cc1c(C(C)c2c(F)cccc2F)nc(N2CCOCC2)[nH]c1=O` (stereo unspecified), for which the Ki in [1] was over 20000 nM; in series [2], 3300 nM; in series [4] it was 3 nM; in [6] it was 500 nM; in series [8], 5500 nM; in [9] it was 10000 nM. Also, the Ki in [10] was over 20000 nM. Moreover, in series [3], the “Ratio CC50/EC50” value was over 37000. For the same compound, the EC50 in [5] was 2 nM; in [14] it was 390 nM; in series [15], 50 nM; in series [16] it was 560 nM; in series [18] it was 90 nM. In addition, the “Ratio EC50” value stood at 280 in [7], 195 in series [12], 25 in series [13] and 45 in [17]. The compound further gave a CC50 at 96 h in series [11] of over 74000 nM.

Consider `Cc1c(C(C)c2c(F)cccc2F)nc(N2CCCCC2)[nH]c1=O` (stereo unspecified), for which the Ki in series [1] was found to be 10 nM; in [2], 600 nM; in series [4] it was 70 nM; in series [6], 20 nM; in series [8] it was 3500 nM; in series [9], 2000 nM. This compound also registered a Ki in series [10] of over 20000 nM. In series [3], the “Ratio CC50/EC50” value is over 10714. Besides, the EC50 was found to be 7 nM in series [5]; 520 nM in series [14]; 60 nM in [15]; 390 nM in series [16]; 70 nM in series [18]. The “Ratio EC50” value in [7] was determined as 56; in series [12], 74; in [13] it was 9; in series [17], 10. Besides, the CC50 at 96 h in series [11] was over 75000 nM.

For `Cc1c(C(C)c2c(F)cccc2F)nc(N2CCCC(C)C2)[nH]c1=O` (stereo unspecified), the “Ratio CC50/EC50” value in [3] was over 24000. The EC50 in [5] was determined as 3 nM; in series [14], 193 nM; in [15] it was 200 nM; in series [16] it was 120 nM; in series [18], 14 nM. For the same compound, the Ratio EC50 in series [7] amounted to 40; in series [12] it was 64; in [13], 67; in series [17], 5. In addition, the CC50 at 96 h in series [11] is over 72000 nM.

For the origin of these results see ChEMBL document CHEMBL1137561 (J Med Chem, 2007).
